# Only some compounds are listed: those with a hit (about 3.1% of all), similar ones and a draw of the others.
# V-ATPase pH: yeast V-ATPase proton transport regulation by pHLuorin; S. cerevisiae, pHLuorin cytosolic pH fluorescence; response, % at 10 µM; 350,000 tested, 0.37% active; in the data active means response mostly above about 7.3%, no sharp cut-off; inactive means mostly below about 5.4%; further: actives read high
# MPTP inh: inhibitors of mitochondrial permeability transition pore. isolated mouse mitochondria, Ca2+ swelling absorbance, 30 min. inhibition, % at 10 µM. 360,000 tested, 1.4% active. AID 602449;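 active means inhibition of 50% or more, scaled per plate between neutral and stimulator controls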
# aDG glyco act: increases alpha dystroglycan glycosylation; Pro5-aDG cells, alpha-DG glycosylation AlphaScreen (IIH6); 0% Pro5, 100% B10-LARGE cell signal; activation, % at 10 µM; 360,000 tested, 0.22% active; AID 624168;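 active means activation of at least 8% versus controls, or a plate z-score of at least 8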;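 further: Pro5 are CHO cells carrying HIG-tagged alpha-DG that lacks glycosylation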
# Lipid droplet: hepatic lipid droplet formation modulation; AML12 mouse hepatocytes, oleate lipid droplets, BODIPY imaging; 240,000 tested, 0.4% active; inhibition, % at 6.5 µM;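 active means lipid droplet intensity inhibited by at least 50%, with more than 500 cells counted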
#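 Assay system: AML12 mouse liver cells | Compound: 6.5 µM single-point dosing | Schedule: Overnight exposure | Technique: Fluorescence imaging, 20x objective, two fields per well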
# ADAM17 inh: inhibitors of human ADAM17; 370,000 tested, 0.83% active; inhibition, % at 6.95 µM; recombinant ADAM17, EDANS/DABCYL FRET peptide cleavage;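 active means inhibition above the mean of compounds lying between control limits plus 3 SD, set per campaign, cut at about 8.5% in these data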
# ADAM10 inh: ADAM10 inhibition, QFRET primary screen | inhibition, % at 7 µM | recombinant ADAM10, EDANS/DABCYL FRET peptide cleavage, 3 h | 370,000 tested, 0.62% active | O14672 | AID 720582;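 active means inhibition above a per-campaign cutoff equal to the mean of compounds falling between control-based bounds plus 3 SD, cut at about 20% in these data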
# Target sequence (O14672 214-748 limits assumed): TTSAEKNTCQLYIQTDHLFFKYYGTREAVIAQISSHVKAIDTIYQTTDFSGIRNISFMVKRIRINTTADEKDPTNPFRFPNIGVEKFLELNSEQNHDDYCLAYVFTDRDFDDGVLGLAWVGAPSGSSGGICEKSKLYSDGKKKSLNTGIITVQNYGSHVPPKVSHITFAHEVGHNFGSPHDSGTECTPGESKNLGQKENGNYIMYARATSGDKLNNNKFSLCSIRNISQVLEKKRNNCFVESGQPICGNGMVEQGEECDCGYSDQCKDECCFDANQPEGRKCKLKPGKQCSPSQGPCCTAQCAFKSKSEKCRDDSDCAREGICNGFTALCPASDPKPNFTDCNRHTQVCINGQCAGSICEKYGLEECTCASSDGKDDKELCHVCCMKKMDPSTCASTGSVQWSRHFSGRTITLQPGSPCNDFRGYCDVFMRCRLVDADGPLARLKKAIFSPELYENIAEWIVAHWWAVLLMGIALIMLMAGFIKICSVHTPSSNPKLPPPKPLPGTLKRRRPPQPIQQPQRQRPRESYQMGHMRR
# Rh123 counter: Rhodamine 123 counter-screen of mitochondrial pore hits. inhibition, % at 10 µM. isolated mitochondria, membrane potential, Rhodamine 123 fluorescence. 5,000 tested, 78% active. shares compounds with MPTP inh. AID 624504; in the data active means inhibition above about 22%
# MPTP swell DR: MPTP inhibition, dose response swelling confirmation | shares compounds with MPTP inh | isolated mitochondria swelling, absorbance | IC50, µM | 780 tested, 58% active; in the data active means IC50 below about 20 µM
# MPTP counter DR: MPTP inhibitor counter-screen activity, dose response. shares compounds with MPTP inh. isolated mitochondria counterscreen, fluorescence read-out. IC50, µM. 780 tested, 49% active; in the data active means IC50 below about 80 µM
# Numbers stand for hits; . = inactive; / = no result shown; ! = not active in a repeat.
SMILES,V-ATPase pH,MPTP inh,aDG glyco act,Lipid droplet,ADAM17 inh,ADAM10 inh,Rh123 counter,others
O=C(Cn1cnc([N+](=O)[O-])c1)c1ccc(Cl)cc1,.,.,.,/,.,.,/,
CCOC(=O)c1sc(NC(=O)Nc2ccc(F)cc2)nc1C,.,73,.,.,.,.,84,
Cc1cccc(NS(=O)(=O)c2ccc3[nH]c(=O)[nH]c3c2)c1C,.,.,.,.,.,.,/,
C=Cc1ccc(Cn2nc(-c3ccc(C)cc3)ccc2=O)cc1,.,69,.,.,.,.,79,
Cc1cc(NC(=O)Nc2ccc(Cl)c(Cl)c2)n(-c2ccccc2)n1,.,86,.,.,.,.,87,
Cc1cccc2sc(NC(=O)C3CCN(S(=O)(=O)c4cc([N+](=O)[O-])ccc4Cl)CC3)nc12,.,100,.,.,.,20,75,
CC(C)(C)c1ccc(NC(=O)Nc2ccc(F)cc2)cc1,.,99,.,.,.,.,88,
Cn1c(SCC(=O)Nc2ccc(NC(=O)c3ccccc3F)cc2)nnc1-c1ccncc1,.,.,.,.,/,/,/,
O=S(=O)(c1ccccc1C(F)(F)F)N1CCN(c2ncnc3sccc23)CC1,.,.,.,/,.,.,/,
O=C(C1CCC1)N1CCc2cc(S(=O)(=O)NC3CCCC3)ccc21,.,.,.,/,.,.,/,
NCCOc1ccccc1Cc1ccccc1,.,69,.,.,.,.,.,MPTP swell DR=6.7;MPTP counter DR=.
CC(=O)Oc1c(C)cc(Cl)cc1C(=O)Nc1ccc([N+](=O)[O-])cc1Cl,.,85,.,.,.,.,91,
COC(=O)c1cc(=O)nc(NN=C2c3ccccc3-c3ccccc32)s1,/,58,.,/,.,.,51,
Cc1ccc(NS(=O)(=O)c2cc3c(cc2Cl)NC(=O)CO3)cc1C,/,/,/,/,.,.,/,
COC(=O)c1ccc2c(=O)n(Cc3ccc(C(=O)NCCCN4CCC(C)CC4)cc3)c(=S)[nH]c2c1,.,.,.,.,.,.,/,
O=C(CSc1nc2nc(-c3cccs3)cc(C(F)(F)F)c2c(=O)[nH]1)Nc1ccc(F)c(F)c1,.,76,.,.,.,.,50,
CC(=O)N1CCCN(C(=O)Cn2cnc3ccccc3c2=O)CC1,/,/,/,/,.,.,/,
COc1ccc(N(CC(O)Cn2c(C)nc3ccccc32)S(=O)(=O)c2ccc(C)cc2)cc1 (stereo unspecified),.,.,.,.,.,.,/,
CCC(C)Sc1cc(C(F)(F)F)c(C(=O)Nc2ccc(Cl)cc2)cn1 (stereo unspecified),.,74.8,.,.,.,.,87.1,
S=C(Nc1ccc(Cl)cc1)Nc1ccc2cn[nH]c2c1,.,93,.,.,.,.,89,
CCn1cc(CN2CCCC(C(=O)c3ccc(-c4ccccc4)cc3)C2)cn1 (stereo unspecified),.,58,.,.,.,.,.,MPTP swell DR=19;MPTP counter DR=26
CC(=O)OCCCN1C(=O)CCC12CCC(C)CC2 (stereo unspecified),/,/,/,/,.,.,/,
COc1nc(OC)nc(N2CCC(C(=O)N(C)Cc3ccccc3F)CC2)n1,/,/,/,/,.,.,/,
COC(=O)[C@H](C(C)C)N(Cc1cn(CC2CCCCC2)nn1)S(=O)(=O)c1ccc(F)cc1Br,/,/,/,/,.,.,/,
CCOc1ccc(NC(=S)Nc2ccc3nsnc3c2)cc1,.,86,7.8,.,.,.,77,
SMILES,V-ATPase pH,MPTP inh,aDG glyco act,Lipid droplet,ADAM17 inh,ADAM10 inh,Rh123 counter,others
CC(=O)N1CCCN(C(=O)C2CCN(c3ncnc4c3sc3cccc(F)c34)CC2)CC1,/,/,/,/,.,.,/,
Cc1ccc(NC(=O)CSc2nc(C)cc(=O)[nH]2)c(C)c1,/,/,/,/,.,.,/,
O=C(Nc1ccccc1)Nc1c(-c2ccccc2)nc2ncccn12,/,/,/,/,.,.,/,
CC(C)(C)OC(=O)/C=C/[C@H](CCCCl)Sc1ccc(C(C)(C)C)cc1,/,/,/,/,.,.,/,
Cc1cccc(-c2nnc(SCC(=O)Nc3ccc(-c4nc5ccc(C)cc5s4)cc3)n2Cc2ccco2)c1,/,/,/,/,.,.,/,
Cc1cc(C(C)(C)C)ccc1OCCCCN1CCCC1,.,50.9,.,.,.,.,.,MPTP swell DR=6.77;MPTP counter DR=12.6
Cn1nc(OC(=O)Nc2cccc(Cl)c2)cc1C(F)(F)F,.,88,.,.,.,.,87,
CSc1nc(Oc2ccc(F)cc2F)cc(C(F)(F)F)n1,.,.,.,/,.,.,/,
COc1ccc(CCNC(=O)Cc2ccc(OCc3ccccc3)c(OC)c2[N+](=O)[O-])cc1OCc1ccccc1,.,76,.,.,.,.,55,
CCCCn1c(SCC(=O)c2ccccc2)nc2ccsc2c1=O,.,64,.,.,.,.,.,MPTP swell DR=.;MPTP counter DR=.
CCN(CC)S(=O)(=O)c1cccc(NC(=O)CNc2cccc(S(=O)(=O)N3CCCC3)c2)c1,.,90,.,.,.,.,101,
CO/N=C/C(C#N)c1ncc(C(F)(F)F)cc1Cl (stereo unspecified),.,99,.,/,/,/,92,
CN(CCOc1ccc(Cl)cc1)C(=O)c1cccc(S(=O)(=O)N2CCN(c3ccc(F)cc3)CC2)c1,.,57.9,.,/,/,/,90.2,
COc1ccc(C(=O)OCCCN(C)C2CN(Cc3cn(Cc4cccc(F)c4)nn3)S(=O)(=O)C2)cc1OC (stereo unspecified),/,/,/,/,.,.,/,
CCCCCCc1cc2cc(S(=O)(=O)c3ccc(F)c(Cl)c3)c(=O)oc2cc1O,.,79,.,.,.,.,86,
COC(=O)c1ccc(Cn2ccc3ccc(-c4ccc5ccn(C(=O)c6ccc(C)cc6)c5c4)cc32)cc1,/,/,/,/,.,.,/,
Cc1cccc(-c2cccc3c4c([nH]c23)[C@@H]2C[C@H](N(C)C(=O)c3ccccc3C)[C@H]([C@H](C)O)CN2CC4)c1,/,/,/,/,.,.,/,
CCOC(=O)/C(C(=O)Nc1ccc(Br)cc1)=C1/NC(C)(C)Cc2ccccc21,.,101,.,.,.,.,89,
O=C(/C(=N\Nc1ccc([N+](=O)[O-])cc1)Sc1nnnn1-c1ccccc1)c1ccccc1,.,94,.,.,.,.,90,
Oc1ccccc1C=NNC(=S)NN=Cc1ccccc1O,.,90,.,/,.,.,67,
COc1ccc(NC(=O)CSc2nc3c(c(=O)n2-c2ccccc2OC)SCC3)cc1,.,.,.,.,.,.,/,
CCOC(=O)C1=C(COCCN)NC(C)=C(C(=O)OC)C1c1ccccc1Cl (stereo unspecified),.,99,.,/,.,.,.,MPTP swell DR=4;MPTP counter DR=72!
Nc1nonc1C(=O)NCCNCc1c(OCc2ccccc2F)ccc2ccccc12,.,95,.,.,.,.,23,
CC1(O)CC(c2ccc(Cl)cc2)=NN1C(=O)c1ccc([N+](=O)[O-])cc1 (stereo unspecified),.,73.2,.,.,.,.,80.9,

# Bioassay records: PubChem BioAssay, several laboratories
